The values that follow come from ChEMBL document CHEMBL4433203, “Design, synthesis, and evaluation of isoflavone analogs as multifunctional agents for the treatment of Alzheimer's disease” (Eur J Med Chem, 2019).

Calls of active or inactive are those of the source.

Data set [1] can be described thus: Acute toxicity ICR mouse assessed as induction of macroscopic abnormalities in kidney at 0 to 1000 mg/kg, po measured after 14 da. In kind it is organism-based. Conditions: in vivo. In short, it runs like this: (§1)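 Male ICR mice (22 days, 20–22 g), n = 5 per group, chow and water ad libitum, 12 h light/dark cycle. Single oral dose of 0, 100, 200, 500 or 1000 mg/kg in 0.5% CMC-Na. Observed continuously for the first 4 h, intermittently over the next 24 h, then occasionally to 14 days. Euthanized on day 14.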

In data set [2] the test system is Mus musculus. The experiment in a line: Antialzheimer activity in ICR mouse model of scopolamine-induced cognitive deficit assessed as scopolamine-induced latency time at 10 to 30 mg/kg, po treated for 1 hr followed by scopolamine challenge for 30 mins by step-down passive avoidance test (reference value: 5 secs). In kind it is functional. An outline of the steps: (§2)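 ICR mice, six weeks old, 18-22 g, either sex, n = 15/group. […] Step-down test used foot shock of 20 V, 0.5 mA, 2 s, with a training trial and a test 24 h later. Read-outs were latency to first step-down and number of shocks in 5 min. Mean ± SEM.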

The nature of data set [3]: AUC (0 to infinity) in ICR mouse at 30 mg/kg, po measured upto 48 hrs by LCMS/MS method. It counts as ADME, organism-based. Also on record: dose 30 mg/kg, time infinity, route oral. The conditions noted are these: in vivo.
Data set [4] in a line: Acute toxicity ICR mouse assessed as induction of macroscopic abnormalities in heart at 0 to 1000 mg/kg, po measured after 14 days. It counts as organism-based. Conditions: in vivo, 336 h. In short, it runs like this:
as §1

Data set [5] deals with Cholinesterase (Mus musculus, UniProt Q03311). The experiment in a line: Inhibition of mouse plasma BuChE using S-butyrylacetylthiocholine iodide as substrate measured after 30 mins by Ellman's method relative to control. The conditions noted are these: read-out: IC50.
Chain of Cholinesterase (Q03311 whole entry): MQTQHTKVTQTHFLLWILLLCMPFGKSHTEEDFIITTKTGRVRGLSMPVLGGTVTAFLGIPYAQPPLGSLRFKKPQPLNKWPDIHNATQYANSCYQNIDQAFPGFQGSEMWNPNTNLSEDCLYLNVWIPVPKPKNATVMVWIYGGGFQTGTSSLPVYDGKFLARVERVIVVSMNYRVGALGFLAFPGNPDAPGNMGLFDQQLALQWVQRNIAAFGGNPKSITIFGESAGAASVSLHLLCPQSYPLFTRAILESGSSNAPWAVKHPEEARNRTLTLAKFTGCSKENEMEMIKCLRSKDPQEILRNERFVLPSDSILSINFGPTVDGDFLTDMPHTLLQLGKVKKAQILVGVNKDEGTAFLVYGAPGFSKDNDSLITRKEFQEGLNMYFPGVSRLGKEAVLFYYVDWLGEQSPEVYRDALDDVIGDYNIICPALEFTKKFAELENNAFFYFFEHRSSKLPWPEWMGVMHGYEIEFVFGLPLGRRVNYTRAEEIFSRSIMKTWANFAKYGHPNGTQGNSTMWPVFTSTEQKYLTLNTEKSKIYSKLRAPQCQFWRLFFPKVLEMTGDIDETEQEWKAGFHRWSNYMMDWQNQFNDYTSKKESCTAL
Data set [6] has as its target T1, Acetylcholinesterase (Mus musculus, UniProt P21836).
T1 sequence (P21836 whole entry): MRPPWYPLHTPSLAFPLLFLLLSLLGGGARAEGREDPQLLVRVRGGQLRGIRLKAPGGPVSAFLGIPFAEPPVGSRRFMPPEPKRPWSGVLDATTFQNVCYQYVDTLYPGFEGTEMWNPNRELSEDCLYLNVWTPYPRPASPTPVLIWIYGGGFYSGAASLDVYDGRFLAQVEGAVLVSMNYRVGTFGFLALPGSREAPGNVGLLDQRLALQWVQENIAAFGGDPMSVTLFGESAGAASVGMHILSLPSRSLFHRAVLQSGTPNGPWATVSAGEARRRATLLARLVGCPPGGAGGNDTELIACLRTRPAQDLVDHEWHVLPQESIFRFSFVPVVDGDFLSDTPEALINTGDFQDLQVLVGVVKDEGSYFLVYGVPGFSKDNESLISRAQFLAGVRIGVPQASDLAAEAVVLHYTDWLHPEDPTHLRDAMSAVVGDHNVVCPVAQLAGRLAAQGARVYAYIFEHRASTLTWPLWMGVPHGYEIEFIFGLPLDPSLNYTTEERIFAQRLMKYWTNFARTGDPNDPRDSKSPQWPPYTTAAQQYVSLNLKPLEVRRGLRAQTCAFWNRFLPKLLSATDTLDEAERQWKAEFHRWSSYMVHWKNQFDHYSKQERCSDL
The experiment in a line: Inhibition of mouse brain AChE using acetylthiocholine iodide as substrate measured after 30 mins by Ellman's method. Conditions: read-out: IC50. On the technique in general: In Ellman's method for cholinesterases, released thiocholine reacts with DTNB.

Data set [7] can be described thus: AUC (0 to t) in ICR mouse at 30 mg/kg, po measured upto 48 hrs by LCMS/MS method. In kind it is ADME, organism-based. Also on record: time < 48 hr, dose 30 mg/kg, route oral. Conditions: in vivo.
A short description of data set [8]: Acute toxicity ICR mouse assessed as effect on eating behavior at 0 to 1000 mg/kg, po measured up to 14 days. In kind it is organism-based. The conditions noted are these: in vivo, 336 h. An outline of the steps:
as §1

A short description of data set [9]: Antioxidant activity assessed as AAPH radical scavenging activity preincubated for 15 mins with fluorescein before AAPH addition and recorded every 2 mins for 160 mins by ORAC-FL assay. It counts as functional. In short, it runs like this: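 ORAC-FL assay in 75 mM PBS, pH 7.4. Compound was preincubated with fluorescein (20 nM final) for 15 min at 37 °C, then AAPH (18 mM final) was added. Fluorescence (ex 460/em 520 nm) was read every 2 min for 160 min. Net area under the decay curve, blank-normalized, is expressed as µM Trolox equivalents per µM compound. Duplicates, ≥3 independent assays.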

Data set [10] in a line: Cytotoxicity in human SH-SY5Y cells assessed as reduction in cell viability after 72 hrs incubation by MTT assay. Conditions: SH-SY5Y cells. Background: Tetrazolium assays rely on reduction of a dye to a coloured formazan, in cell work by metabolically active cells.
Data set [11] in a line: Acute toxicity ICR mouse assessed as induction of macroscopic abnormalities in liver at 0 to 1000 mg/kg, po measured after 14 da. In kind it is organism-based. The conditions noted are these: in vivo. In short, it runs like this: as §1
Data set [12] concerns AChE. The experiment in a line: Selectivity index, ratio of CC50 for human SH-SY5Y cells to IC50 for inhibition of mouse brain AChE.
Data set [13] can be described thus: Half life in ICR mouse at 30 mg/kg, po measured upto 48 hrs by LCMS/MS method. It counts as ADME, organism-based. Conditions: in vivo.
The nature of data set [14]: Acute toxicity ICR mouse assessed as effect on body weight change at 0 to 1000 mg/kg, po measured up to 14 days. It counts as organism-based. Conditions: in vivo, 336 h. In short, it runs like this:
as §1

Data set [15] in a line: Log BB, ratio of Cmax in brain to blood in ICR mouse at 30 mg/kg, po measured upto 48 hrs by LCMS/MS method. It counts as ADME, organism-based. The conditions noted are these: read-out: logBB (converted).
A short description of data set [16]: Cmax in ICR mouse brain at 30 mg/kg, po measured after 40 mins by LCMS/MS method. Also on record: dose 30 mg/kg, route oral. In kind it is ADME, organism-based. An outline of the steps: (§3)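 ICR mice got a single oral dose of 30 mg/kg. At 40 min they were sacrificed and plasma and brain collected. Compound in both was quantified by LC-MS/MS. Log BB is the log of the brain-to-blood concentration ratio. Methods state n = 5, table footnote n = 6. Mean ± SEM.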

Data set [17] deals with Mus musculus. The experiment in a line: Antialzheimer activity in ICR mouse model of scopolamine-induced cognitive deficit assessed as prolongation of scopolamine-induced latency at 10 to 30 mg/kg, po treated for 1 hr followed by scopolamine challenge for 30 mins by step-down passive avoidance test. In kind it is functional, organism-based. In short, it runs like this:
as §2

Data set [18] has as its system BV-2. The experiment in a line: Antiinflammatory activity in mouse BV2 cells assessed as reduction in LPS-induced IL-6 production at 10 uM pretreated for 1 hr followed by LPS challenge and measured after 24 hrs by ELISA assay. In kind it is functional, cell-based.
The nature of data set [19]: Tmax in ICR mouse at 30 mg/kg, po measured upto 48 hrs by LCMS/MS method. Conditions: in vivo. It counts as ADME, organism-based.
Data set [20] in a line: Plasma concentration in ICR mouse at 30 mg/kg, po measured after 40 mins by LCMS/MS method. It counts as ADME, organism-based. An outline of the steps:
as §3

Data set [21] has as its system SH-SY5Y. The experiment in a line: Neuroprotective activity against copper-induced cytotoxicity in human SH-SY5Y cells expressing APP Swedish mutant assessed as increase in cell viability at 10 uM pre-incubated for 2 hrs followed by copper addition and measured after 24 hrs by MTT assay. In kind it is functional, cell-based.
Data set [22] deals with H3R. The experiment in a line: Selectivity index, ratio of CC50 for human SH-SY5Y cells to IC50 for inhibition of human H3R expressed in methylhistamine-induced human H3-bla U2OS cells. In kind it is toxicity, cell-based. The conditions noted are these: read-out: Ratio CC50/IC50. In short, it runs like this: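 For IC50, H3-bla U2OS cells (human H3R–Gal4-VP16 plus β-arrestin/TEV, β-lactamase reporter) were seeded for 18 h. Compound was added for 30 min, then 400 nM methylhistamine (stock) for 5 h and FRET-B/G substrate for 2 h. Read 460/530 nm, triplicate per concentration, IC50 from log curves.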

On to `CCN(C)CCCCOc1ccc2c(=O)c(-c3ccc(OCCN4CCCCC4)cc3)coc2c1`, for which the Activity result in [1] is “Non-Toxic”; in data set [4] it was “Non-Toxic”; in data set [8], “Non-Toxic”; in data set [9], 0.01 equiv/µM; in data set [11], “Non-Toxic”; in data set [14], “Non-Toxic”. In addition, the Activity result in data set [17] was “Dose-dependent effect”. Further, the Time in [2] came out at 53 s. For the same compound, in [3], the area under the curve AUC(0-inf) – broadly, the area under the concentration-time curve extrapolated to infinity – came out at 0.352 µg·h/mL. In addition, the IC50 – broadly, the point on the concentration scale where inhibition reaches its midpoint – in data set [5] turned out to be 2.89 µM; in [6] it was 0.081 µM. Moreover, the exposure AUC(0-t) (commonly the area under the concentration-time curve up to a stated or last time point) at 48 h in data set [7] is 0.325 µg·h/mL. Further, the CC50 (in general, the concentration giving 50% cytotoxicity) at 72 h in data set [10] was greater than 100 µM. For the same compound, the figures for the selectivity ratio in [12] and in [22] were greater than 1230 and greater than 370, respectively. In [13], the half-life (commonly the time needed for the level to fall by half in the phase considered) is 13.9 h. Also, the Kp at 48 h in [15] is 17.4. Moreover, in data set [16], the highest level (Cmax) was 0.762 µg/mL. For the same compound, the result in data set [18] and in [21] was Active. Besides, in data set [19], the time of peak concentration (Tmax) (in general, the time from dosing to the highest level) was 0.65 h. The compound also displayed a concentration at 40 min in [20] of 0.0472 µg/mL.
